From PubChem
Hits are enriched below; roughly 1.6% of the tested compounds scored in any of these assays.
PKA-R1A activ: activates the PKA-R1A holoenzyme complex; actives 0.083% (n = 340,000); P00514+P68181; activation, % at 11.4 µM; PKA-R1A dissociation, Cy5-IP20 fluorescence polarization; scaled: DMSO 0%, 113 µM cGMP 100%; AID 504707;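 active means percent activation above the mean of all tested compounds plus 3 SD, cut at about 19% in these data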;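 further: higher means more PKAc released from R1A so a rise in polarization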
PfGluPho inh: PfG6PD (Plasmodium falciparum) enzyme inhibition. PfGluPho enzyme, NADPH resazurin-diaphorase fluorescence. inhibition, % at 20 µM. actives 0.78% (n = 350,000). AID 504690;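 active means inhibition reaching at least a set limit at 20 µM in the primary screen, cut at about 59% in these data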;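 further: 0% = DMSO wells with substrate and 100% = DMSO wells lacking glucose-6-phosphate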
ATG4B inhibitor: blocks human ATG4B protease cleavage of LC3 substrate; AID 504462; actives 0.51% (n = 340,000); inhibition, % at 8.33 µM; ATG4B cleavage of LC3-PLA2, NBD-HPC fluorescence, 1 h; in the data active means inhibition above about 40%
T cell modulator: modulates CD8 T cell binding to vesicles. 2C CD8+ T cell-vesicle binding, flow cytometry; active compounds read low. response (vesicle binding), % at 7 µM. actives 0.068% (n = 330,000). AID 2052;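 active means response, share of CD8 T cells binding vesicles, and their 90th percentile fluorescence all below set limits, cut at about 80% in these data, passing the limit was not always enough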;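 further: values below 100% mean blocked vesicle binding to the CD8+ T cells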
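Test system: purified 2C TCR transgenic mouse naive CD8+ T cells. Probe or stimulus: QL9-peptide-loaded Drosophila micro-vesicles bearing Ld, ICAM-1 and B7-1. Incubation: binding step 1.5 h, 37 °C, antibody labelling 20 min, ice. Measured by: flow cytometry of vesicle-bound cells.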
HKDC1 inhibitor: blocks human hexokinase HKDC1 activity | Q2TB90 | recombinant HKDC1, G6PDH/diaphorase resazurin coupled fluorescence | inhibition, % at 20 µM | actives 0.16% (n = 340,000) | AID 493160;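 active means inhibition above about 35% when tested at 20 µM, limit read from the data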;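 further: plate controls were DMSO wells with enzyme for no effect and DMSO wells lacking enzyme for full effect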
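System: Recombinant HKDC1 hexokinase | Amount: HKDC1 at 5 µg/mL | Reagent: Glucose with 1 mM ATP | Doses: Single 20 µM dose | Incubation: Reaction time 90 min, room temperature, protected from light | Signal: Coupled resazurin fluorescence, excitation 525 nm, emission 613 nm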
PKA-R2B act: PKA-R2B complex activation; P22694+P31323; PKA-R2B holoenzyme dissociation, Cy5-IP20 fluorescence polarization; R2B truncated from residue 108, S112A mutant; 0% DMSO only, 100% 113 µM cGMP; activation, % at 11.4 µM; actives 0.079% (n = 340,000); AID 504700;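 active means activation above a cutoff set at the mean over all compounds plus 3 SD, cut at about 18% in these data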;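 further: higher means more holoenzyme dissociation and a rise in polarization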
ATG4B confirm: ATG4B (human) inhibition, single-dose confirmed | shares compounds with ATG4B inhibitor | ATG4B protease fluorescent substrate cleavage assay | inhibition, % at 8.33 µM | actives 92% (n = 320) | AID 504757; in the data active means inhibition above about 39%
PLA2 counter: inhibits human PLA2, flagging false ATG4B inhibitors; purified PLA2, NBD-C6-HPC fluorescence, 45 min; inhibition, % at 8.33 µM; shares compounds with ATG4B inhibitor; actives 66% (n = 1,600); in the data active means inhibition above about 50%
Target sequence (P04054 whole entry, looked up): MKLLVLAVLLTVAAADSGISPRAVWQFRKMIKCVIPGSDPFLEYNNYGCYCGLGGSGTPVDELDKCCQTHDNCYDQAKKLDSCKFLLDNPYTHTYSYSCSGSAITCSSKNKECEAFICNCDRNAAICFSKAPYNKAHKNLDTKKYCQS
The depositor's hits bear a star.

`CC(C)C[C@@H](CNCC(=O)[C@H](Cc1ccccc1)NC(=O)c1[nH]cnc1C(=O)N[C@H](CN)CC(C)C)NC(=O)c1nc[nH]c1C(=O)N[C@@H](CC(=O)O)C(=O)O` gave PKA-R1A activ 7, PfGluPho inh 6, HKDC1 inhibitor 19 and PKA-R2B act 14.
`COc1ccccc1Nc1nn2c(=O)c3ccc(C(=O)N4CCCC(C)C4)cc3nc2s1` (stereo not drawn) gave PKA-R1A activ -7, PfGluPho inh 6, ATG4B inhibitor 46*, T cell modulator 229, HKDC1 inhibitor 15, PKA-R2B act -1 and PLA2 counter 63*.
CCCCCCCCCCCCCCC(O)C[N+](C)(CCO)CCO (stereo not drawn) was read as PKA-R1A activ -3, PfGluPho inh 7, ATG4B inhibitor 43*, HKDC1 inhibitor 5, PKA-R2B act 1, ATG4B confirm 64* and PLA2 counter 42.
For O=C(Nc1nnc(Cc2c[nH]c3ccccc23)s1)c1ccc(Cl)cc1Cl the results were PKA-R1A activ 12, PfGluPho inh 13, ATG4B inhibitor 52*, T cell modulator 450, HKDC1 inhibitor 5, PKA-R2B act 8 and PLA2 counter 51*.
`CC(=O)c1cc2c(C)c(C(=O)c3ccccc3)oc2cc1O` gave PKA-R1A activ -5, PfGluPho inh -4, ATG4B inhibitor 40*, T cell modulator 162, HKDC1 inhibitor -5, PKA-R2B act 3 and PLA2 counter -6.
Cn1c(-c2c(N)n(CCCc3ccccc3)c3nc4ccccc4nc23)nc2ccccc21 was read as PKA-R1A activ 5, PfGluPho inh 14, ATG4B inhibitor 42*, HKDC1 inhibitor -3, PKA-R2B act -12 and PLA2 counter 52*.
O=C(O)CCC1(CCC(=O)O)CCCC(CCC(=O)O)(CCC(=O)O)C1=O was read as PKA-R1A activ -11, PfGluPho inh 3, ATG4B inhibitor -5, HKDC1 inhibitor -6 and PKA-R2B act 5.
`Cc1cc(C(=O)CCC(=O)N(C)CC2COc3ccccc3O2)c(C)s1` (stereo not drawn) gave PKA-R1A activ -5, PfGluPho inh 1 and PKA-R2B act -5.
For Cc1ccc(C(C)NC(=S)NCc2ccc(F)cc2)c(C)c1 (stereo not drawn) the results were PKA-R1A activ -3, PfGluPho inh 15, ATG4B inhibitor 44*, T cell modulator 235, HKDC1 inhibitor 11, PKA-R2B act -1 and PLA2 counter 52*.
For C/C(CCc1oc2ccc(Cl)cc2c1-c1ccc(C)o1)=N\O the results were PKA-R1A activ -2, PfGluPho inh 26, ATG4B inhibitor 46*, T cell modulator 171, HKDC1 inhibitor 7, PKA-R2B act 5 and PLA2 counter 71*.
CCCCN(C(=O)C1CCCC1)c1c(N)n(CCC)c(=O)[nH]c1=O was read as PKA-R1A activ -6, PfGluPho inh -7, ATG4B inhibitor -1, HKDC1 inhibitor 2 and PKA-R2B act -14.
O=C(c1cc(COc2c(F)cccc2F)on1)N1CCC(c2ccccc2F)C1 (stereo not drawn) was read as PKA-R1A activ 4, PfGluPho inh -12, ATG4B inhibitor 29, T cell modulator 251, HKDC1 inhibitor 6 and PKA-R2B act 9.
`CC1CCC/C(=C\c2ccc(O)cc2)C1=O` (stereo not drawn) gave PKA-R1A activ 6, PfGluPho inh -10, ATG4B inhibitor -4, T cell modulator 314, HKDC1 inhibitor -2 and PKA-R2B act -10.
